Laboratory results as given in ChEMBL document CHEMBL3407426, “Synthesis and biological evaluations of novel endomorphin analogues containing α-hydroxy-β-phenylalanine (AHPBA) displaying mixed μ/δ opioid receptor agonist and δ opioid receptor antagonist activities” (Eur J Med Chem, 2015).
Where a SMILES comes first, the peptide text is derived from it. [ ]: non-standard residue; d: D form. ξ: configuration not given here. Dmt = Cc1cc(O)cc(C)c1C[C@H](N)C(=O)O; ξTiq(1-COOH) = O=C(O)C1NCCc2ccccc21; β3hF = N[C@H](CC(=O)O)Cc1ccccc1

How the values were obtained:
Mu-type opioid receptor = Mu-type opioid receptor (Rattus norvegicus, UniProt P33535); assay: Displacement of [3H]DAMGO from rat cortex mu opioid receptor after 30 mins by liquid scintillation counting analysis
How it was run: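 Rat cortex membranes prepared in 50 mM Tris pH 7.4, spun 16,500 rpm for 10 min, and incubated 30 min at 37 °C. Competition against [³H]DAMGO. Assay ended by filtration on BSA-soaked GF/B filters. Ki values are means of two experiments.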

[1] = biological target: Delta-type opioid receptor (Rattus norvegicus, UniProt P33533); assay: Displacement of [3H]DPDPE from rat cortex delta opioid receptor after 2.5 hrs by liquid scintillation counting analysis
Rattus norvegicus = species on record: Rattus norvegicus; assay: Selectivity ratio of Ki for rat cortex mu opioid receptor to Ki for rat cortex delta opioid receptor
How it was run: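 Ki ratio (MOR/DOR), from Ki values that are means of two experiments. MOR: rat cortex homogenized in 50 mM Tris pH 7.4, spun, preincubated 30 min at 37 °C, spun again, then resuspended with bovine serum; displacement of [3H]DAMGO. DOR: 2 nM [3H]DPDPE; 2.5 h at 25 °C; unlabeled DPDPE as competitor. Filtration on GF/B.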

[2] = Half life in rat brain homogenate at 10 uM; assay type: ADME, tissue-based
How it was run: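 Peptide at a final 10 µM in rat brain homogenate (protein 21.2 mg/mL), incubated at 37 °C. Aliquots quenched in acetonitrile with internal standard in triplicate, centrifuged, and analysed by LC-MS/MS in MRM mode. Half-life from pseudo-first-order loss of the analyte/internal-standard ratio; mean of at least three experiments ± SEM.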

[3] = biological target: Mu-type opioid receptor (Homo sapiens) (UniProt P35372); assay: Agonist activity at mu opioid receptor (unknown origin) expressed in HEK293 cells assessed as change in cell morphology at 3.3 uM measured over 30 mins by label free binding assay relative to DAMGO; assay type: cell-based
How it was run: (§1)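 Label-free biosensor (BIND) measuring cell spreading as increase in peak wavelength value. MOR in HEK293 cells, DOR in CHO cells, seeded 2 × 10⁴/well on fibronectin/collagen/albumin-coated plates and incubated overnight. Assay buffer was HBSS with 0.5–1% DMSO, equilibrated 30 min at room temperature before a baseline read. Compound added to a final 3.3 µM and read over 30 min. Response given as % of DAMGO 300 nM (MOR, n = 2) or DPDPE 10 nM (DOR, n = 4).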

[4] = biological target: T1, Delta-type opioid receptor (Homo sapiens, UniProt P41143); assay: Agonist activity at delta opioid receptor (unknown origin) expressed in CHO cells assessed as change in cell morphology at 3.3 uM measured over 30 mins by label free binding assay relative to DPDPE; assay type: cell-based; how it was run: as §1
[5] = biological target: T1, Delta-type opioid receptor; assay: Agonist activity at delta opioid receptor (unknown origin) expressed in CHO cells assessed as inhibition of forskolin-induced cAMP production at 500 nM after 30 mins by europium cryptate/d2 dye-based FRET analysis relative to DPDPE; assay type: functional, cell-based
How it was run: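 DOR-expressing CHO cells, 20,000/well, exposed to test compound at 500 nM with 4 µM forskolin in PBS containing 1 mM IBMX for 30 min at room temperature. Cells then lysed with Europium cryptate and d2 acceptor reagents for 1 h, and cAMP read by FRET. Expressed as % of the 500 nM DPDPE response, n = 4.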

[6] = Selectivity ratio of Ki for guinea pig cortex/cerebella kappa opioid receptor to Ki for rat cortex delta opioid receptor
How it was run: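 Ki ratio (KOR/DOR), from Ki values that are means of two experiments. KOR: guinea pig cortex and cerebellum membranes in 50 mM Tris pH 7.4 with 10 mM MgCl2; 2 nM [3H]U69,593; 2 h at 25 °C; unlabeled U50,488 defines the curve and nonspecific binding. Filtration on GF/B.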

Sequence of Mu-type opioid receptor (Homo sapiens) (P35372 whole entry): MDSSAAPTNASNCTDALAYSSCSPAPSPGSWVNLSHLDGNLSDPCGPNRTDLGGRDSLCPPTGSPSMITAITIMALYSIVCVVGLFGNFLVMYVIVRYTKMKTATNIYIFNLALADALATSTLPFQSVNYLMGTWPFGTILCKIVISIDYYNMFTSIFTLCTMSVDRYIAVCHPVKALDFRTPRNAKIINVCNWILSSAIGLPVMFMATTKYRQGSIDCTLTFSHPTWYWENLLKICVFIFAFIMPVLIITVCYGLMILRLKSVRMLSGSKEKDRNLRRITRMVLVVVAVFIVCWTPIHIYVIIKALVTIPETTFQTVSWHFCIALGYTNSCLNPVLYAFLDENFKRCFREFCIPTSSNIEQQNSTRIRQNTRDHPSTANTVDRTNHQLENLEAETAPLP
T1 sequence (P41143 whole entry): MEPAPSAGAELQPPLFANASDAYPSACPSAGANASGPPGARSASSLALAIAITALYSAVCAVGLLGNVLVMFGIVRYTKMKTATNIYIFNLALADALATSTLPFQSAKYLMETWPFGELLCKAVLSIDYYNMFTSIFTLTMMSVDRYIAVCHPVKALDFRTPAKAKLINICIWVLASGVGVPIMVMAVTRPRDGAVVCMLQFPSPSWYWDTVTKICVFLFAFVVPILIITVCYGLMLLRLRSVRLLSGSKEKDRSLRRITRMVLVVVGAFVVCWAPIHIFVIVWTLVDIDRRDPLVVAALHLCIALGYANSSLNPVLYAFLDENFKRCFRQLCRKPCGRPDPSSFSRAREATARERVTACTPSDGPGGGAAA
Sequence of Delta-type opioid receptor (Rattus norvegicus, UniProt P33533) (P33533 whole entry): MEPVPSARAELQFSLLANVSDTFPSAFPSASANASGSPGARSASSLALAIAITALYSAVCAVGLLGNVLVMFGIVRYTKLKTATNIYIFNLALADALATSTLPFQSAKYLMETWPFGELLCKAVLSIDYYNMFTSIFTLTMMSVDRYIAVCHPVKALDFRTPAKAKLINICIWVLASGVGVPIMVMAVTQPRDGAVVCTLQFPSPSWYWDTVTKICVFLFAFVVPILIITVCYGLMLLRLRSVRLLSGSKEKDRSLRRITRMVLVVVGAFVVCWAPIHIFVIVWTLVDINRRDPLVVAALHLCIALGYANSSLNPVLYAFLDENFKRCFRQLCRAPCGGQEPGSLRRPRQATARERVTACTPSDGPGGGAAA
Sequence of Mu-type opioid receptor (P33535 whole entry): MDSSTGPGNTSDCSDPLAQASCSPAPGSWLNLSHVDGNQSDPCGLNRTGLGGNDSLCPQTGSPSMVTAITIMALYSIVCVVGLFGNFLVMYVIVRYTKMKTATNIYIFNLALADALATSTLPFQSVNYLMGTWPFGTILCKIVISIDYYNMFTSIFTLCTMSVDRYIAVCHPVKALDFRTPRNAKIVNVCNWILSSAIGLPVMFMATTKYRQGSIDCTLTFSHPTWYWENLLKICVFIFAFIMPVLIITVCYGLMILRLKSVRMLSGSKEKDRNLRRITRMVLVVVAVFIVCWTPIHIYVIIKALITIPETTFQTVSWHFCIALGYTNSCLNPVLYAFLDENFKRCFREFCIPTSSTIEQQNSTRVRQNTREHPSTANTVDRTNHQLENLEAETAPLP

NC(=O)[C@@H](O)[C@@H](Cc1ccccc1)NC(=O)[C@H](Cc1ccccc1)NC(=O)[C@@H]1CCCN1C(=O)[C@@H](N)Cc1ccc(O)cc1
Ki (Mu-type opioid receptor): 324 nM

NC(=O)[C@H](O)[C@H](Cc1ccccc1)NC(=O)[C@H](Cc1ccccc1)NC(=O)[C@@H]1CCCN1C(=O)[C@@H](N)Cc1ccc(O)cc1
Ki (Mu-type opioid receptor): 33 nM

Cc1cc(O)cc(C)c1C[C@H](N)C(=O)N1CCc2ccccc2C1C(=O)N[C@H](CC(=O)N[C@@H](Cc1ccccc1)C(N)=O)Cc1ccccc1 (stereo partly drawn) (H-[Dmt][ξTiq(1-COOH)][β3hF]F-NH2)
Ki (Mu-type opioid receptor): 6 nM
Ki [1]: 1 nM
Ratio Ki (Rattus norvegicus): 6
half-life at 10 µM [2]: > 120 min

Cc1cc(O)cc(C)c1C[C@H](N)C(=O)N1CCc2ccccc2C1C(=O)N[C@@H](Cc1ccccc1)C(=O)N[C@@H](Cc1ccccc1)[C@@H](O)C(N)=O (stereo not given in full)
Ki (Mu-type opioid receptor): 15 nM
Ki [1]: 0.5 nM
Activity [3]: 52%
Activity [4]: 22%
half-life at 10 µM [2]: 82.6 min

NC(=O)[C@@H](O)[C@@H](Cc1ccccc1)NC(=O)[C@H](Cc1c[nH]c2ccccc12)NC(=O)[C@@H]1CCCN1C(=O)[C@@H](N)Cc1ccc(O)cc1
Ki (Mu-type opioid receptor): 176 nM
Ki [1]: 287 nM

NC(=O)[C@H](O)[C@@H](Cc1ccccc1)NC(=O)[C@H](Cc1c[nH]c2ccccc12)NC(=O)[C@@H]1CCCN1C(=O)[C@@H](N)Cc1ccc(O)cc1
Ki (Mu-type opioid receptor): 243 nM
Ki [1]: 441 nM

NC(=O)[C@H](Cc1ccccc1)NC(=O)[C@H](O)[C@@H](Cc1ccccc1)NC(=O)[C@@H]1CCCN1C(=O)[C@@H](N)Cc1ccc(O)cc1
Ki (Mu-type opioid receptor): 2080 nM
Ki [1]: 1220 nM

NC(=O)[C@H](Cc1ccccc1)NC(=O)[C@@H](O)[C@H](Cc1ccccc1)NC(=O)[C@@H]1CCCN1C(=O)[C@@H](N)Cc1ccc(O)cc1
Ki (Mu-type opioid receptor): 497 nM
Ki [1]: 1790 nM

NC(=O)C[C@H](Cc1ccccc1)NC(=O)[C@H](Cc1ccccc1)NC(=O)[C@@H]1CCCN1C(=O)[C@@H](N)Cc1ccc(O)cc1
Ki (Mu-type opioid receptor): 23 nM
Ki [1]: 2500 nM

N=C(N)NCCC[C@H](NC(=O)[C@H](O)[C@H](Cc1ccccc1)NC(=O)[C@@H]1CCCN1C(=O)[C@@H](N)Cc1ccc(O)cc1)C(N)=O
Ki (Mu-type opioid receptor): 86 nM
Ki [1]: 483 nM

NC(=O)[C@H](Cc1ccccc1)NC(=O)[C@H](Cc1c[nH]c2ccccc12)NC(=O)[C@@H]1CCCN1C(=O)[C@@H](N)Cc1ccc(O)cc1
Activity [4]: 49%

NC(=O)[C@H](Cc1ccccc1)NC(=O)C[C@H](Cc1ccccc1)NC(=O)[C@@H]1CCCN1C(=O)[C@@H](N)Cc1ccc(O)cc1
Ki (Mu-type opioid receptor): 24 nM
Ki [1]: 385 nM

NC(=O)C(Cc1ccc(F)cc1)NC(=O)[C@H](O)[C@H](Cc1ccccc1)NC(=O)[C@@H]1CCCN1C(=O)[C@@H](N)Cc1ccc(O)cc1 (stereo not given in full)
Ki (Mu-type opioid receptor): 207 nM
Ki [1]: 829 nM

NC(=O)[C@H](O)[C@@H](Cc1ccccc1)NC(=O)[C@H](Cc1ccccc1)NC(=O)[C@@H]1CCCN1C(=O)[C@@H](N)Cc1ccc(O)cc1
Ki (Mu-type opioid receptor): 447 nM

Cc1cc(O)cc(C)c1C[C@H](N)C(=O)N1CCc2ccccc2C1C(=O)N[C@@H](Cc1c[nH]c2ccccc12)C(=O)N[C@@H](Cc1ccccc1)C(N)=O (stereo not given in full) (H-[Dmt][ξTiq(1-COOH)]WF-NH2)
Ki (Mu-type opioid receptor): 5 nM
Ki [1]: 2 nM
Activity [3]: 43%
Activity [4]: 26%
inhibition [5]: 87%
half-life at 10 µM [2]: 32.2 min

NC(=O)C[C@H](Cc1ccccc1)NC(=O)[C@H](Cc1c[nH]c2ccccc12)NC(=O)[C@@H]1CCCN1C(=O)[C@@H](N)Cc1ccc(O)cc1
Ki (Mu-type opioid receptor): 10 nM
Ki [1]: 4110 nM
half-life at 10 µM [2]: 4.57 min

NC(=O)[C@@H](O)[C@H](Cc1ccccc1)NC(=O)[C@H](Cc1c[nH]c2ccccc12)NC(=O)[C@@H]1CCCN1C(=O)[C@@H](N)Cc1ccc(O)cc1
Ki (Mu-type opioid receptor): 10 nM
Ki [1]: 508 nM
half-life at 10 µM [2]: 3.57 min

NC(=O)C(Cc1ccc2ccccc2c1)NC(=O)[C@H](O)[C@H](Cc1ccccc1)NC(=O)[C@@H]1CCCN1C(=O)[C@@H](N)Cc1ccc(O)cc1 (stereo not given in full)
Ki (Mu-type opioid receptor): 39 nM
Ki [1]: 757 nM

NC(=O)[C@H](Cc1ccccc1)NC(=O)[C@@H](O)[C@@H](Cc1ccccc1)NC(=O)[C@@H]1CCCN1C(=O)[C@@H](N)Cc1ccc(O)cc1
Ki (Mu-type opioid receptor): 202 nM
Ki [1]: 593 nM

NC(=O)[C@@H](O)[C@H](Cc1ccccc1)NC(=O)[C@H](Cc1ccccc1)NC(=O)[C@@H]1CCCN1C(=O)[C@@H](N)Cc1ccc(O)cc1
Ki (Mu-type opioid receptor): 17 nM
half-life at 10 µM [2]: 2.3 min

NC(=O)[C@H](O)[C@H](Cc1ccccc1)NC(=O)[C@H](Cc1c[nH]c2ccccc12)NC(=O)[C@@H]1CCCN1C(=O)[C@@H](N)Cc1ccc(O)cc1
Ki (Mu-type opioid receptor): 25 nM
Ki [1]: 453 nM

NC(=O)[C@H](Cc1ccccc1)NC(=O)[C@H](Cc1ccccc1)NC(=O)[C@@H]1CCCN1C(=O)[C@@H](N)Cc1ccc(O)cc1 [ENDOMORPHIN 2]
Activity [3]: 98%
Activity [4]: 52%
half-life at 10 µM [2]: 0.75 min

Cc1cc(O)cc(C)c1C[C@H](N)C(=O)N1CCc2ccccc2C1C(=O)N[C@@H](Cc1ccccc1)C(=O)N[C@@H](Cc1ccccc1)[C@H](O)C(N)=O (stereo not given in full)
Ki (Mu-type opioid receptor): 12 nM
Ki [1]: 1 nM
Activity [3]: 51%
Activity [4]: 82%
half-life at 10 µM [2]: 49 min

NC(=O)[C@H](Cc1ccccc1)NC(=O)[C@H](O)[C@H](Cc1ccccc1)NC(=O)[C@@H]1CCCN1C(=O)[C@@H](N)Cc1ccc(O)cc1
Ki (Mu-type opioid receptor): 9 nM
Ki [1]: 3290 nM
half-life at 10 µM [2]: 6.52 min

Cc1cc(O)cc(C)c1C[C@H](N)C(=O)N1CCc2ccccc2C1C(=O)N[C@@H](Cc1c[nH]c2ccccc12)C(=O)N[C@@H](Cc1ccccc1)[C@H](O)C(N)=O (stereo not given in full)
Ki (Mu-type opioid receptor): 3 nM
Ki [1]: 0.8 nM
Activity [3]: 50%
Activity [4]: 45%
inhibition [5]: 104%
half-life at 10 µM [2]: > 120 min

Cc1cc(O)cc(C)c1C[C@H](N)C(=O)N1CCc2ccccc2C1C(=O)N[C@@H](Cc1c[nH]c2ccccc12)C(=O)N[C@H](CC(N)=O)Cc1ccccc1 (stereo partly drawn) (H-[Dmt][ξTiq(1-COOH)]W[β3hF]-NH2)
Ki (Mu-type opioid receptor): 14 nM
Ki [1]: 1 nM
half-life at 10 µM [2]: > 120 min

NC(=O)[C@H](Cc1c[nH]c2ccccc12)NC(=O)[C@H](O)[C@H](Cc1ccccc1)NC(=O)[C@@H]1CCCN1C(=O)[C@@H](N)Cc1ccc(O)cc1
Ki (Mu-type opioid receptor): 13 nM

Cc1cc(O)cc(C)c1C[C@H](N)C(=O)N1CCc2ccccc2C1C(=O)N[C@@H](Cc1ccccc1)C(=O)N[C@H](CC(N)=O)Cc1ccccc1 (stereo partly drawn) (H-[Dmt][ξTiq(1-COOH)]F[β3hF]-NH2)
Ki (Mu-type opioid receptor): 15 nM
Ki [1]: 1 nM
Ratio Ki (Rattus norvegicus): 15
Ratio Ki [6]: 30
half-life at 10 µM [2]: 28.9 min
